The list is not random: actives were taken first. Their share in the collection is about 1.3%.
RAD52 anneal inh: inhibitors of human RAD52 DNA annealing; recombinant RAD52 DNA annealing, FRET fluorescence; inhibition, % at 18.7 µM; 0.46% of 360,000 active; AID 651710;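 active = every replicate showing at least 50% inhibition; inconclusive = mean inhibition at least 50% but not in every replicate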
Target sequence (P43351 whole entry, looked up): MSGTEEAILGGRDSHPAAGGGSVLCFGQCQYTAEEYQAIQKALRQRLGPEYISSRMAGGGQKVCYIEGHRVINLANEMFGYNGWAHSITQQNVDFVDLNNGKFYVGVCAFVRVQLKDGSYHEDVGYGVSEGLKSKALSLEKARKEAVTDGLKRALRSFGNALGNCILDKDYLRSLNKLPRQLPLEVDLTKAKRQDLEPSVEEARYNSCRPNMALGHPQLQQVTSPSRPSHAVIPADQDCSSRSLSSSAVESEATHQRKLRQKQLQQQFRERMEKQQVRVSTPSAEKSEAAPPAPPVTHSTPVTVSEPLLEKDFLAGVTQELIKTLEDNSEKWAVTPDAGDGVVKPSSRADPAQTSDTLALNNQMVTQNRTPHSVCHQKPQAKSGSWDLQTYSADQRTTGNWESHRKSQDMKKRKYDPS
GSIS activator: GLuc luminescence reporter in INS-1E cells, primary screen for activators of glucose-dependent secretion of insulin; INS-1E GLuc reporter insulin secretion, 2-3 h; activation, % at 16.6 µM; 0.61% of 370,000 active; AID 743287;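 active = lowest replicate activation of at least 40%, so every replicate reaches that level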;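 note: 0% = median of neutral control wells and 100% = median of IBMX positive control wells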
S100A4 inh HTS: inhibitors of human S100A4 binding to myosin IIA peptide. S100A4/TAMRA-MyoIIA peptide fluorescence polarization. inhibition, % at 10.7 µM. 0.14% of 360,000 active. AID 652163;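 active = mean inhibition of at least 70% across replicates, with every replicate also reaching that level; inconclusive = mean inhibition reaches 70% but some replicates fall short; inactive = mean inhibition below 70%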
Target sequence (P26447 whole entry, looked up): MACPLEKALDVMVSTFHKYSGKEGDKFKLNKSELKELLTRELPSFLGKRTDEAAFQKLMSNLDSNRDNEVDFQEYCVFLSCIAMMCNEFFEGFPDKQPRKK
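Material: human S100A4 monomer with TAMRA-labelled myosin IIA peptide; buffer or medium: HEPES pH 7.2 with CaCl2, KCl, NaCl, DTT, Triton; compound dosing: one concentration per compound; schedule: 5 min incubation before reading; benchmarks: neutral control DMSO, positive control TFP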
MLL AF4-AF9 inh: blocks AF4 peptide binding to human AF9; AlphaScreen, biotin-AF4 peptide binding to FLAG-AF9; inhibition, % at 10 µM; 0.47% of 350,000 active; AID 651704;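 active = every replicate reaching a set inhibition limit, whatever the replicate mean, cut at about 25% in these data; inconclusive = mean inhibition reaches that limit but some replicates miss it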;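 note: 0% = plate neutral control median and 100% = total signal loss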
RAD54 branch: inhibitors of human RAD54 branch migration | inhibition, % at 10.4 µM | RAD54 Holliday junction branch migration, FAM/BHQ fluorescence | Q92698 | AID 602329 | 0.14% of 360,000 active;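 active = mean normalized replicate activity at least 40 and at least half of replicates scoring 40 or more; inconclusive = only one of the two criteria met; inactive = mean below 40 and under half of replicates reaching 40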;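 note: 0% = median of neutral control wells and 100% = median of positive control wells; inhibitors cause a drop in the FAM fluorescence signal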
* = called active by the depositor; i = inactive; u = inconclusive; x = no result given; ! = repeats disagree.

SMILES | RAD52 anneal inh | GSIS activator | S100A4 inh HTS | MLL AF4-AF9 inh | RAD54 branch
O=C(Nc1cccc(C(F)(F)F)c1)c1csc([C@@H]2C[C@H](O)[C@@H](CO)O2)n1 | 10 | 0 | -5 | -1 | 1
Nc1c(C(=O)Nc2ccc3c(c2)OCCO3)nnn1Cc1ccc(Cl)cc1 | -5 | 45* | 13 | -2 | -6
Cc1ccc(N(C)c2nc(N)nc(N)c2N=O)cc1 | i | -8 | 191* | 1 | x
Cc1c(C)n(C(=O)CN2CCC(C(N)=O)CC2)c2ccccc12 | x | 3 | x | x | 5
Cc1cc(NCCCN2CCOCC2)n2c(nc3ccccc32)c1C#N | x | x | x | x | 53*
Nn1c(-c2ccccc2)cc(-c2ccccc2)cc1=O | -9 | 67* | -3 | 1 | -2
COc1cc2c(cc1OC)-c1cc(N3CCc4ccccc43)nc(=O)n1CC2 | -93 | 43* | 9 | -2 | x
COc1cc(CN2C[C@@H]3N[C@H](C2)C3c2ccc(-c3ccncc3)cc2)cc(OC)c1 (some centres undefined) | 11 | 6 | -1 | 4 | x
COc1ccc2c3c([nH]c2c1)[C@H](CO)N(C(C)=O)CC31CCN(C(=O)Nc2ccccc2F)CC1 | 11 | -13 | -31 | 2 | x
COc1ccc(C2CC(c3ccc(OC)c(OC)c3)=NN2C(=O)c2ccccc2)cc1 (centres undefined) | -1 | 67* | 2 | 5 | -9
CCNC(=S)N1CCN(c2ccc([N+](=O)[O-])cc2)CC1 | x | x | x | x | 1
CC(=O)N(C)C[C@H]1Oc2cc(-c3ccccc3F)ccc2S(=O)(=O)N([C@H](C)CO)C[C@@H]1C | 3 | 10 | -14 | 1 | -2
C[C@@H]1CN([C@@H](C)CO)C(=O)c2cccc(NC(=O)c3ccc(-c4nccs4)cc3)c2O[C@@H]1CN(C)CC1CCCCC1 | -16 | 0 | 12 | 3 | 18
C[C@@H]1CN([C@@H](C)CO)C(=O)c2cc(NC(=O)c3ccncc3)ccc2O[C@H]1CN(C)S(=O)(=O)c1cccs1 | 4 | 8 | -28 | -1 | 7
COc1cc(/C=N/O)ccc1OCc1ccc(Cl)cc1 | 5 | 37 | -17 | -1 | x
COc1ccc(CCNC(=O)[C@@]2(Sc3ccc(C)cc3)CC(=O)N(C3CCCCC3)[C@@H]2c2ccc(CO)cc2I)cc1 | 15 | x | 11 | 0 | -6
O=C(c1cccc(F)c1)N1CCCc2ccccc21 | -17 | 84* | 0 | 0 | 1
O=c1cc(O)c2ccc(O)cc2o1 | -12 | -12 | 26 | -2 | -4
COc1cc(OC)c(OC)cc1CCC(C)NC(=O)Cc1ccccc1 (centres undefined) | -7 | 44* | 12 | 1 | 3
C[C@@H]1CN([C@@H](C)CO)C(=O)Cc2cc(NC(=O)CCCN(C)C)ccc2O[C@H]1CN(C)Cc1ccc(-c2ccccc2)cc1 | 77*! | 29 | -5 | 15 | x
COc1ccc(CCNC(=O)CCc2ccccc2)cc1OC | -14 | 60* | -3 | 1 | 11
CN(CCn1ccnc1)Cc1cn(-c2ccccc2)nc1-c1ccc2c(c1)OCO2 | -2 | 20 | -3 | 2 | x
CC(C)n1c(N)c(C#N)c2ccc([N+](=O)[O-])cc2c1=O | -41 | 103* | -1 | -3 | -10
CC1(C)Cc2c(c(-c3ccco3)nc3n[nH]c(N)c23)CO1 | x | 56* | x | x | -6
Cc1ccc(S(=O)(=O)N[C@H]2C=C[C@H](CC(=O)O)O[C@@H]2CO)cc1 | 7 | 16 | 122* | 0 | -11
SMILES | RAD52 anneal inh | GSIS activator | S100A4 inh HTS | MLL AF4-AF9 inh | RAD54 branch
COc1cccc(C(C(=O)NCc2ccccc2)N2CCN(C(=O)C3CCCO3)CC2)c1OC (centres undefined) | -9 | 43* | 0 | x | x
C#CCOCCOCCOCCNc1nc(N2CCN(C(=O)C([C@@H](C)O)n3cc([C@@H](N)CCCCN)nn3)CC2)nc(N2CCN(C(=O)[C@H](CCCCN)n3cc([C@@H](N)CC(N)=O)nn3)CC2)n1 (some centres undefined) | 41 | x | 4 | 45* | -23
N#C[C@@H]1[C@@H](c2ccccc2-c2cccc(F)c2)[C@H](CO)N1C(=O)CN1CCOCC1 | x | 8 | x | x | x
COc1ccc(CN(C)C[C@H]2OCCCC[C@@H](C)Oc3ccc(NC(=O)Nc4ccc5c(c4)OCO5)cc3C(=O)N([C@@H](C)CO)C[C@H]2C)cc1 | 22 | -21 | -5 | 32* | -5
Cc1ccc(NC(=S)N(CCCN2CCCC2)Cc2cccn2Cc2ccc(Cl)cc2)cc1Cl | -4 | -4 | 4 | u | -4
C[C@@H]1CN([C@H](C)CO)C(=O)Cc2cc(N(C)C)ccc2O[C@H]1CN(C)Cc1ccc(C(=O)O)cc1 | -12 | 18 | 19 | -3 | 2
CCOc1cc(/C=C2\CCCc3c2nc2ccccc2c3C(=O)O)ccc1OC | i | 13 | 80* | 4 | -159
Cc1ccc(-c2cc(NC=O)c3ncc(-c4cccc(C(=O)N(C)C)c4)n3c2)cc1 | -15 | -4 | -4 | 2 | -7
CCN1CCN(CCNC(=O)c2ccc(/C=C3\Sc4ccccc4N(Cc4ccccc4F)C3=O)cc2)CC1 | 85* | 135 | -1 | 21 | x
COc1ccc(Br)cc1C(=O)Nc1cccc(C)c1 | x | 51* | x | x | x
N#Cc1ccc(-c2ccc([C@@H]3[C@@H](CO)N4C(=O)CN(C(=O)C5CC5)C[C@@H]34)cc2)cc1 | 12 | 9 | 10 | -20 | x
Oc1cccc(CN2CCOCC2)c1O | -6 | 7 | 1 | -2 | -7
C[C@H](CO)N1C[C@H](C)[C@H](CN(C)Cc2ccccc2)Oc2ccc(N(C)C)cc2CC1=O | -3 | 2 | 9 | 2 | 12
C[C@@H]1CN([C@@H](C)CO)C(=O)c2cc(-c3ccc(C#N)cc3)cnc2O[C@@H]1CN(C)Cc1cncnc1 | x | 18 | x | -5 | x
COc1cccc(S(=O)(=O)Nc2ccc3c(c2)[C@H]2C[C@@H](CC(=O)NC4CCCCC4)O[C@H](CO)[C@H]2O3)c1 | 67* | x | -4 | 22 | -29
C[C@@H]1CN([C@@H](C)CO)C(=O)Cc2cc(NC(=O)CCCN(C)C)ccc2O[C@H]1CN(C)Cc1ccc(C(=O)Nc2ccccc2N)cc1 | 83* | 30 | 6 | 31* | x
C[C@H]1CN([C@@H](C)CO)C(=O)Cc2cc(NC(=O)Cc3cn(C)c4ccccc34)ccc2O[C@H]1CN(C)C(=O)Nc1ccc(F)cc1 | 15 | 1 | -1 | -5 | x
O=C(CN1c2cccc3cccc(c23)S1(=O)=O)NCCc1ccccc1 | -11 | 12 | 0 | 1 | 10
O=C(C[C@@H]1CC[C@@H]2[C@H](COC[C@@H](O)CN2Cc2ccccc2)O1)NCc1ccccc1Cl | 2 | -12 | 0 | -1 | 2
COc1ccc(NC(=O)C2C3C=CC4(O3)C2C(=O)N(CCN2CCCCC2C)C4C(=O)NC2CCCC(C)C2C)cc1 (centres undefined) | -13 | 92* | 0 | 0 | 2
C[C@H]1CN([C@@H](C)CO)S(=O)(=O)c2ccc(C3=CCCCC3)cc2O[C@@H]1CN(C)Cc1ccccc1F | 2 | 7 | 2 | 8 | 3
CC1=NS(=O)(=O)NC(C)(C)C1 | -8 | 53* | 2 | 2 | x
O=C(Nc1ccc(C(F)(F)F)cc1)N[C@@H]1CC[C@@H](CCNC(=O)c2ccccc2F)O[C@@H]1CO | -5 | 0 | 4 | -4 | 1
C/C=C/c1ccc(OCCN2C(=O)NC(C)(C)C2=O)c(OC)c1 | x | 44* | x | x | -6
CN(c1ccc(Cl)cc1)c1cc(=O)n(C)c2ccccc12 | x | x | x | x | -9
